Assay results from ChEMBL document CHEMBL4665656, “Toxicity, bioactivity, release of HS in vivo and pharmaco-kinetics of HS-donors with thiophosphamide structure” (Eur J Med Chem, 2019).

Experiments:
[1] = Induction of H2S generation assessed as half life at 150 uM incubated at 37 degC and pH 7.4 by fluorescence spectrophotometry; assay type: functional
In short: (§1)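 Donor at 150 µM final, mixed with 200 µM sulfonyl-azide fluorescent probe in buffer/acetonitrile (1:9) at set pH. Cuvette held in a water bath at 22 °C or 37 °C, with fluorescence read three times at intervals. H2S was quantified from a Na2S standard curve (0–200 µM, probe 200 µM).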

[2] = Induction of H2S generation assessed as half life at 150 uM incubated at 22 degC and pH 8 by fluorescence spectrophotometry; assay type: functional; in short: as §1
[3] = Induction of H2S generation assessed as Cmax at 150 uM incubated at 37 degC and pH 5 by fluorescence spectrophotometry; assay type: functional; in short: as §1
[4] = Induction of H2S generation assessed as Cmax at 150 uM incubated at 22 degC and pH 1.2 by fluorescence spectrophotometry; assay type: functional; in short: as §1
MCF7 = experiment: Cytotoxicity in human MCF-7 cells assessed as growth inhibition incubated for 24 hrs by MTT assay; assay type: functional, cell-based; conditions: MCF7, 24 h
In short: (§2)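 Cells were grown in RPMI 1640 with 10% FBS at 37 °C and 10% CO2, seeded at 6×10^3 cells/well. Exposure was 24 h, with viability by MTT, in triplicate cultures. IC50 was reported as mean ± SD.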

WI-38 = experiment: Cytotoxicity in human W138 cells assessed as growth inhibition incubated for 24 hrs by MTT assay; assay type: cell-based; conditions: WI-38, 24 h; in short: as §2
[5] = Induction of H2S generation assessed as Cmax at 150 uM incubated at 22 degC and pH 8 by fluorescence spectrophotometry; assay type: functional; in short: as §1
[6] = Induction of H2S generation assessed as Cmax Induction of H2S generation assessed as Cmax at 150 uM incubated at 37 degC and pH 8 by fluorescence spectrophotometry; assay type: functional; in short: as §1
[7] = Induction of H2S generation assessed as half life at 150 uM incubated at 37 degC and pH 5 by fluorescence spectrophotometry; assay type: functional; in short: as §1
HT-29 = experiment: Cytotoxicity in human HT-29 cells assessed as growth inhibition incubated for 24 hrs by MTT assay; assay type: functional, cell-based; conditions: HT-29, 24 h; in short: as §2
[8] = Induction of H2S generation assessed as Cmax at 150 uM incubated at 22 degC and pH 7.4 by fluorescence spectrophotometry; assay type: functional; in short: as §1
[9] = Induction of H2S generation assessed as Cmax at 150 uM incubated at 22 degC and pH 5 by fluorescence spectrophotometry; assay type: functional; in short: as §1
[10] = Induction of H2S generation assessed as half life at 150 uM incubated at 22 degC and pH 1.2 by fluorescence spectrophotometry; assay type: functional; in short: as §1
[11] = Induction of H2S generation assessed as half life at 150 uM incubated at 22 degC and pH 7.4 by fluorescence spectrophotometry; assay type: functional; in short: as §1
HepG2 = experiment: Cytotoxicity in human HePG2 cells assessed as growth inhibition incubated for 24 hrs by MTT assay; assay type: functional, cell-based; conditions: HepG2, 24 h; in short: as §2
[12] = Induction of H2S generation assessed as half life at 150 uM incubated at 22 degC and pH 5 by fluorescence spectrophotometry; assay type: functional; in short: as §1
HeLa = experiment: Cytotoxicity in human HeLa cells assessed as growth inhibition incubated for 24 hrs by MTT assay; assay type: functional, cell-based; in short: as §2
[13] = Induction of H2S generation assessed as half life at 150 uM incubated at 37 degC and pH 8 by fluorescence spectrophotometry; assay type: functional; in short: as §1
[14] = Induction of H2S generation assessed as Cmax at 150 uM incubated at 37 degC and pH 1.2 by fluorescence spectrophotometry; assay type: functional; in short: as §1
[15] = Induction of H2S generation assessed as Cmax Induction of H2S generation assessed as Cmax at 150 uM incubated at 37 degC and pH 7.4 by fluorescence spectrophotometry; assay type: functional; in short: as §1
A549 = experiment: Cytotoxicity in human A549 cells assessed as growth inhibition incubated for 24 hrs by MTT assay; assay type: functional, cell-based; conditions: A549, 24 h; in short: as §2
[16] = Induction of H2S generation assessed as half life at 150 uM incubated at 37 degC and pH 1.2 by fluorescence spectrophotometry; assay type: functional; in short: as §1

SMILES	T1/2 [1] [min]	T1/2 [2] [min]	Cmax [3] [µM]	Cmax [4] [µM]	IC50 (MCF7) [µM]	IC50 (WI-38) [µM]	Cmax [5] [µM]	Cmax [6] [µM]	T1/2 [7] [min]	IC50 (HT-29) [µM]	Cmax [8] [µM]	Cmax [9] [µM]	T1/2 [10] [min]	T1/2 [11] [min]	IC50 (HepG2) [µM]	T1/2 [12] [min]	IC50 (HeLa) [µM]	T1/2 [13] [min]	Cmax [14] [µM]	Cmax [15] [µM]	also measured
S=P1(c2ccccc2)OCCCO1	33	33	37.4	24.8	853	653	25.7	35.7	34.7	991	24.4	25.7	33.5	34.6	612	35.8	1280	35.8	38.4	27.2	IC50 (A549): 569 µM; T1/2 [16]: 34.2 min
CC(C)C[C@H](NP(O)(=S)c1ccccc1)C(=O)O (stereo partly drawn)	2.83	4.44	118	113	643	438	111	116	2.75	756	112	112	2.65	3.72	415	3.25	835	3.59	119	118	IC50 (A549): 273 µM; T1/2 [16]: 2.04 min
S=P1(c2ccccc2)OCC2CCCN21 (stereo not drawn)	28.9	29.2	36.8	27.1	920	503	27.1	33.7	28.6	636	26.9	27.1	29.9	27.3	531	28.2	984	27.5	36.2	28.2	T1/2 [16]: 27.8 min
O=C(O)[C@@H]1CCCN1P(O)(=S)c1ccccc1 (stereo partly drawn)	9.92	10.8	4.2	4	874	872	4.1	4.3	9.15	932	4	4.2	10.9	9.27	816	10.6	839	9.83	4.2	4.2	IC50 (A549): 519 µM; T1/2 [16]: 10.4 min
CSCC[C@H](NP(O)(=S)c1ccccc1)C(=O)O (stereo partly drawn)	2.83	4.26	120	114	671	546	113	118	2.44	826	112	113	2.68	3.32	286	3.64	919	3.55	120	120	IC50 (A549): 309 µM; T1/2 [16]: 2.2 min
C[C@H](NP(O)(=S)c1ccccc1)C(=O)O (stereo partly drawn)	2.75	4.33	106	104	832	351	103	106	2.23	689	102	103	2.36	3.72	858	3.32	888	3.4	110	108	IC50 (A549): 346 µM; T1/2 [16]: 1.67 min
S=P1(c2ccccc2)NCCO1 (stereo not drawn)	32.2	31.3	37	30	798	759	29.7	35.4	32.6	539	29.9	29.9	33.8	31.9	775	32.7	930	33.6	35.6	31.1	IC50 (A549): 622 µM; T1/2 [16]: 31.9 min
